Columns and labels:
[1] = target: T1, doOR11A1 (Dipodomys ordii, UniProt A0A1S3GF11); test: cAMP luminescence; assay type: cell-based, Kangaroo rat (Dipodomys ordii)
T1 sequence (A0A1S3GF11 1-311): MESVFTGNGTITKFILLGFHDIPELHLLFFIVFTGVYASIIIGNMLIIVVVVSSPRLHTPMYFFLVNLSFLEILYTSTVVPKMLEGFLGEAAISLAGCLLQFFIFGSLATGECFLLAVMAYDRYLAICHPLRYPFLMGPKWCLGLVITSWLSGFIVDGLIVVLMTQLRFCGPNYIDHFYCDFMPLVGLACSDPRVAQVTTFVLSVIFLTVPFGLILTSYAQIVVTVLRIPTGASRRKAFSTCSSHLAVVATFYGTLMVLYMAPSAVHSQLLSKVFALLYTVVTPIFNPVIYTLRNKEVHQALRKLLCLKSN
In short: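 HEK-293 cells (DMEM, 4.5 g/L glucose, 10% FBS, 2 mM L-glutamine, penicillin/streptomycin; 37 °C, 5% CO2) co-transfected via ViaFect with the ortholog coding region in IL-6-HaloTag-pFN210A and pGloSensor-22F. Luminescence was averaged before and after odorant application, then baseline-subtracted and mock-subtracted. Responses were normalized to OR1A1 response to (R)-(−)-carvone (30 μmol/L). EC50 came from nonlinear sigmoidal regression; mean ± SD, n = 3–6 independent transfections.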

[2] = target: T2, human OR11A1 (Homo sapiens, UniProt Q9GZK7); test: cAMP luminescence; assay type: cell-based; conditions: for KFO screening signal on human OR11A1 relative to 3σ-threshold: each KFO 300 μmol/L, triplicate, normalized to response of OR11A1 to geosmin; for Concentration-dependent activation of OR11A1 (concentration–response validation): normalized to OR1A1 response to (R)-(−)-carvone (30 μmol/L), n = 3
T2 sequence (Q9GZK7 1-315): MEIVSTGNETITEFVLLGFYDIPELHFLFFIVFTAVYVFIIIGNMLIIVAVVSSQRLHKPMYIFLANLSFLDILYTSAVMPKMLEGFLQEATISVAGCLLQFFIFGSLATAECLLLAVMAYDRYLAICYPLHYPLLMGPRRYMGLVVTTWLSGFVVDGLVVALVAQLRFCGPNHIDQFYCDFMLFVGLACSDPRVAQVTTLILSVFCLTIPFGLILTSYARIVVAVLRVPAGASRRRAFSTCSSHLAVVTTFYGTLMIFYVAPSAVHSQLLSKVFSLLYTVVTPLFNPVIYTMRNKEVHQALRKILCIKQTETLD

Row | Compound | Sensitivity of kangaroo rat receptor compared to its human ortholog ([1]; doOR11A1 vs human OR11A1) | Sensitivities of OR11A1 homologues across species compared to the human receptor ([1]; homologues across species vs human OR11A1) | Efficacy of response to geosmin among OR11A1 orthologs ([1]; normalized to OR1A1 response to (R)-(−)-carvone (30 μmol/L)) | KFO screening signal on human OR11A1 relative to 3σ-threshold [2] | Concentration-dependent activation of OR11A1 (concentration–response validation) [2]
1 | C[C@H]1CCC[C@@]2(C)CCCC[C@]12O [geosmin, (4S,4aS,8aR)-4,8a-dimethyloctahydronaphthalen-4a(2H)-ol] | more than 100 fold | up to 100 fold | most effective responder |  | 
2 | CC12CCC(CC1)C(C)(C)O2 [1,8-cineol] |  |  |  | reached the 3σ-threshold | could not be validated
3 | CSCCCO [methionol, 3-(methylsulfanyl) Propanol (methionol)] |  |  |  | reached the 3σ-threshold | could not be validated
4 | C=Cc1ccc(O)cc1 [4-ethenylphenol] |  |  |  | above the 3σ-threshold | could not be validated
5 | CCCCC(=O)OCC [ethyl pentanoate] |  |  |  | above the 3σ-threshold | could not be validated
